Converted amounts (≈) assume the structure as drawn.
Columns and labels:
[1] = Cytotoxicity against African green monkey Vero cells measured by MTT assay; assay type: toxicity, cell-based; conditions: African green monkey (Chlorocebus sabaeus)
Summary of the method: (§1)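 Vero, HepG2 and mouse J774A.1 cells grown in RPMI 1640 with 10% FBS. MTT read-out in 96-well format.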

[2] = test system: Mycobacterium tuberculosis; test: Antimycobacterial activity against Mycobacterium tuberculosis H37Rv measured by MABA assay; assay type: functional
Summary of the method: (§2)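 Microplate Alamar Blue assay against replicating M. tuberculosis H37Rv or clinical isolates. MIC is the lowest concentration giving ≥90% reduction in fluorescence relative to the mean of replicate bacterium-only controls.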

[3] = Selectivity index, Ratio of IC50 for Vero cells over MIC for Mycobacterium tuberculosis H37Rv; assay type: toxicity; conditions: monkey
[4] = Metabolic stability in mouse hepatocytes assessed as half-life at 1 uM measured by LC-MS/MS analysis; assay type: ADME, cell-based, Hepatocyte
Summary of the method: (§3)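 Compound at 1 µM with hepatocytes at 1 million cells/mL final; human hepatocytes are mixed donor, mouse are male. Incubated at 37 °C in CO2 at ~100 rpm. Sampled at 0, 15, 30, 60, 90 and 120 min, quenched in ice-cold ACN/MeOH with internal standard. Parent remaining measured by LC-MS/MS.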

[5] = Cytotoxicity against mouse J774.A1 cells measured by MTT assay; assay type: toxicity, cell-based; summary of the method: as §1
[6] = Cytotoxicity against human HepG2 cells measured by MTT assay; assay type: toxicity, cell-based; summary of the method: as §1
[7] = Metabolic stability in human hepatocytes assessed as compound remaining at 1 uM measured by LC-MS/MS analysis; assay type: ADME, cell-based, Hepatocyte; conditions: read-out: Stability; summary of the method: as §3
[8] = Metabolic stability in human hepatocytes assessed as half-life at 1 uM measured by LC-MS/MS analysis; assay type: ADME, cell-based, Hepatocyte; summary of the method: as §3
[9] = Metabolic stability in mouse hepatocytes assessed as compound remaining at 1 uM measured by LC-MS/MS analysis; assay type: ADME, cell-based, Hepatocyte; conditions: read-out: Stability; summary of the method: as §3
[10] = test system: Mycobacterium tuberculosis; test: Antimycobacterial activity against Mycobacterium tuberculosis 14862 clinical isolate measured by MABA assay; assay type: functional; summary of the method: as §2
[11] = test system: Mycobacterium tuberculosis; test: Antimycobacterial activity against Mycobacterium tuberculosis 13946 clinical isolate measured by MABA assay; assay type: functional; summary of the method: as §2
[12] = target: T1, Decaprenylphosphoryl-beta-D-ribose oxidase (Mycobacterium tuberculosis (strain ATCC 25618 / H37Rv), UniProt P9WJF1); test: Inhibition of recombinant Mycobacterium tuberculosis DprE1 measured by resazurin dye based assay
T1 sequence (P9WJF1 whole entry): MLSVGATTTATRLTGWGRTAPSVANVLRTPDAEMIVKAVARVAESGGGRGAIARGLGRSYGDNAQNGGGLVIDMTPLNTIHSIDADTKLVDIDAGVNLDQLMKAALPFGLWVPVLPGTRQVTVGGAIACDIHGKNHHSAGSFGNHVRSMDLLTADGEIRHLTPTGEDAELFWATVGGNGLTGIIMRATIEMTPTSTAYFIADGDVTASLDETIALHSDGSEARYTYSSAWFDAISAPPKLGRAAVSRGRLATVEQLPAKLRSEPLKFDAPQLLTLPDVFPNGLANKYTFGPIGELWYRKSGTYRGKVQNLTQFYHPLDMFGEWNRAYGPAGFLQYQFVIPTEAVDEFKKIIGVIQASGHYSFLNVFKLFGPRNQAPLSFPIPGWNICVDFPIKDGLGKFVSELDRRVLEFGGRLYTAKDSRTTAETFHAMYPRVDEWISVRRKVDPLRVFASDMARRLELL
Summary of the method: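 Resazurin-coupled fluorescence assay at 30 °C. Buffer: 50 mM HEPES pH 7.5, 100 mM NaCl, 1.5% DMSO, 100 µM Tween-20, 50 µM resazurin, 2 µM FAD. DprE1 at 1 µM with 1 mM FPR across inhibitor concentrations. Resorufin read at ex 530/em 595 nm. IC50 from initial velocities plotted against inhibitor concentration.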

[13] = target: Voltage-gated inwardly rectifying potassium channel KCNH2 (Homo sapiens, UniProt Q12809); test: Inhibition of hERG; assay type: toxicity
Summary of the method: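 Electrophysiological recording of hERG current at 30, 10, 3.0, 1.0 and 0.3 µM, run in duplicate for IC50.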

J774.A1 = test: Antimycobacterial activity against Mycobacterium tuberculosis H37Rv infected in mouse J774.A1 cells assessed as change in log10 CFU at 5 ug/ml; assay type: functional; conditions: dose 5 µg/ml
Summary of the method: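 Mouse J774A.1 macrophages infected with M. tuberculosis H37Rv, test compound at final 10 or 5 µg/mL. Read-out is intracellular log10 CFU; Δlog10 CFU = untreated minus treated. Triplicates in at least three separate experiments.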

Sequence of Voltage-gated inwardly rectifying potassium channel KCNH2 (Q12809 whole entry): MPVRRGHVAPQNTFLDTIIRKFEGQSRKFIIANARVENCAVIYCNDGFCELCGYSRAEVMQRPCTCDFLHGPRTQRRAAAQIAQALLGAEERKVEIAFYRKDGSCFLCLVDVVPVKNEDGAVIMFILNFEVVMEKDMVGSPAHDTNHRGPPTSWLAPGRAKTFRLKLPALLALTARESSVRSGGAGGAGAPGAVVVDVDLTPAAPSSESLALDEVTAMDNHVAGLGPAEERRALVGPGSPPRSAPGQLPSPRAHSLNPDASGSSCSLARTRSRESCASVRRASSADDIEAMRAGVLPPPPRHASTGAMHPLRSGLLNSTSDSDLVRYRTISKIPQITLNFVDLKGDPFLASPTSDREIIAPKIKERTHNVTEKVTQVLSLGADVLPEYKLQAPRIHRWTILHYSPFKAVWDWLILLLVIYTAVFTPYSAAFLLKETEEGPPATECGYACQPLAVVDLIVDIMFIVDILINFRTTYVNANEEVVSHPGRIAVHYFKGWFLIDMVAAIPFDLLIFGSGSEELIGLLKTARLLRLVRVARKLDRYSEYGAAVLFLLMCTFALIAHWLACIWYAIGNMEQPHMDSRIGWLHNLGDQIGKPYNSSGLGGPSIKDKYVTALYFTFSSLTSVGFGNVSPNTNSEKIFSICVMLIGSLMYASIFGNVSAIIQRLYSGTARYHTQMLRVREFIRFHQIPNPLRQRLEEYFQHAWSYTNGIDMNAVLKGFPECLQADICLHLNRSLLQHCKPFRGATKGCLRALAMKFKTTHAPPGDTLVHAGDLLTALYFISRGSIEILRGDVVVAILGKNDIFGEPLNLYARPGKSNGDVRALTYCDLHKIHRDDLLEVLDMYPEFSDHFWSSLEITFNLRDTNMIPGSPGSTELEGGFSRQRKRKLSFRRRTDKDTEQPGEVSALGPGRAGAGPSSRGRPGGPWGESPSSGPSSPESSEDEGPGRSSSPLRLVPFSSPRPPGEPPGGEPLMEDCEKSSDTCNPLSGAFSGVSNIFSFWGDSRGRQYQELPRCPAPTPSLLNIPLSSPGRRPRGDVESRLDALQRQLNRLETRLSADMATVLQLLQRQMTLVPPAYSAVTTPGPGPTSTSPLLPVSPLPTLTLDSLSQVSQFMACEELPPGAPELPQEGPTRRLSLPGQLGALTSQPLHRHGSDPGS

SMILES	IC50 [1]	MIC [2]	selectivity ratio [3]	other results
COC(=O)NC(=O)c1ccsc1NC(=O)c1ccc(C(=O)N2CCCCC2)cc1	> 64 µg/mL	0.19 µg/mL (≈ 0.457 µM)	> 337	
CCOC(=O)NC(=O)c1ccsc1NC(=O)c1ccc(S(=O)(=O)N2CCCCC2)cc1	18.6 µg/mL (≈ 39.9 µM)	0.03 µg/mL (≈ 0.0644 µM)	619	half-life at 1 µM [4]: 50.6 min; IC50 [5]: 34.3 µg/mL (≈ 73.7 µM); IC50 [6]: 38.8 µg/mL (≈ 83.3 µM); remaining at 1 µM [7]: 49.8%; half-life at 1 µM [8]: 29.9 min; remaining at 1 µM [9]: 66.3%; MIC [10]: < 0.016 µg/mL; MIC [11]: < 0.016 µg/mL
CCOC(=O)NC(=O)c1ccsc1NC(=O)c1ccc(S(=O)(=O)Nc2ccc(OC)cc2)cc1		3.64 µg/mL (≈ 7.23 µM)		
CCCOC(=O)NC(=O)c1ccsc1NC(=O)c1ccc(S(=O)(=O)N2CCCCC2)cc1	56.6 µg/mL (≈ 118 µM)	0.051 µg/mL (≈ 0.106 µM)	1110	
COC(=O)NC(=O)c1ccsc1NC(=O)c1ccc(S(=O)(=O)N2CCCC2)cc1	39.4 µg/mL (≈ 90.2 µM)	0.1 µg/mL (≈ 0.229 µM)	395	
COC(=O)NC(=O)c1ccsc1NC(=O)c1ccc(S(=O)(=O)N2CCC(=O)CC2)cc1		3.52 µg/mL (≈ 7.56 µM)		
CC(C)OC(=O)NC(=O)c1ccsc1NC(=O)c1ccc(S(=O)(=O)N2CCOCC2)cc1	13.1 µg/mL (≈ 27.3 µM)	0.45 µg/mL (≈ 0.934 µM)	29	
COC(=O)NC(=O)c1ccsc1NC(=O)c1ccc(S(=O)(=O)N2CCC(c3ccccc3)CC2)cc1		> 32 µg/mL		
O=C(NC(=O)c1ccsc1NC(=O)c1ccc(S(=O)(=O)N2CCOCC2)cc1)OCC(F)(F)F		30.4 µg/mL (≈ 58.4 µM)		
COC(=O)NC(=O)c1ccsc1NC(=O)c1ccc(S(=O)(=O)N2CCC2)cc1	17.5 µg/mL (≈ 41.3 µM)	0.13 µg/mL (≈ 0.307 µM)	134	
CCN(C)S(=O)(=O)c1ccc(C(=O)Nc2sccc2C(=O)NC(=O)OC)cc1	10.4 µg/mL (≈ 24.5 µM)	0.49 µg/mL (≈ 1.15 µM)	21	
COC(=O)NC(=O)c1ccsc1NC(=O)c1ccc(S(=O)(=O)NC23CC4CC(CC(C4)C2)C3)cc1		1.96 µg/mL (≈ 3.79 µM)		
CCOC(=O)NC(=O)c1ccsc1NC(=O)c1ccc(S(=O)(=O)Nc2ccc(F)cc2)cc1	20.5 µg/mL (≈ 41.8 µM)	0.98 µg/mL (≈ 1.99 µM)	21	
O=C(Nc1sccc1C(=O)Nc1ccccn1)c1ccc(S(=O)(=O)N2CCCCC2)cc1		29.6 µg/mL (≈ 62.9 µM)		
COC(=O)NC(=O)c1ccsc1NC(=O)c1ccc(S(=O)(=O)N2CCCCC2)cc1	3.62 µg/mL (≈ 8.02 µM)	0.24 µg/mL (≈ 0.532 µM)	15	half-life at 1 µM [4]: 14 min; IC50 [5]: 36.9 µg/mL (≈ 81.7 µM); IC50 [6]: 36.8 µg/mL (≈ 81.5 µM); remaining at 1 µM [7]: 1%; half-life at 1 µM [8]: 4.6 min; remaining at 1 µM [9]: 22.7%; IC50 [12]: 221 nM; MIC [10]: 0.51 µg/mL (≈ 1.13 µM); IC50 [13]: 3300 nM; MIC [11]: 0.48 µg/mL (≈ 1.06 µM)
CCOC(=O)NC(=O)c1ccsc1NC(=O)c1ccc(S(=O)(=O)N2CCC(OC)CC2)cc1	21 µg/mL (≈ 42.4 µM)	0.03 µg/mL (≈ 0.0605 µM)	701	
CCOC(=O)NC(=O)c1ccsc1NC(=O)c1ccc(S(=O)(=O)Nc2ccccc2)cc1	14.5 µg/mL (≈ 30.6 µM)	0.7 µg/mL (≈ 1.48 µM)	21	
CCOC(=O)NC(=O)c1ccsc1NC(=O)c1ccc(S(=O)(=O)Nc2ccc(C)cc2)cc1		3.56 µg/mL (≈ 7.3 µM)		
CCOC(=O)NC(=O)c1ccsc1NC(=O)c1ccc(S(=O)(=O)Nc2ccccn2)cc1		1.55 µg/mL (≈ 3.27 µM)		
CCOC(=O)NC(=O)c1ccsc1NC(=O)c1ccc(S(=O)(=O)Nc2ccc(Br)cc2)cc1		2.79 µg/mL (≈ 5.05 µM)		

SMILES	IC50 [1]	MIC [2]	selectivity ratio [3]	other results
Cc1ccnc(NC(=O)c2ccsc2NC(=O)c2ccc(S(=O)(=O)N3CCOCC3)cc2)n1	42.7 µg/mL (≈ 87.6 µM)	0.87 µg/mL (≈ 1.78 µM)	49	
COC(=O)NC(=O)c1ccsc1NC(=O)c1ccc(S(=O)(=O)N2CCC(O)CC2)cc1		3.67 µg/mL (≈ 7.85 µM)		
COC(=O)NC(=O)c1ccsc1NC(=O)c1ccc(S(=O)(=O)NC2CCCCC2)cc1	> 64 µg/mL	0.92 µg/mL (≈ 1.98 µM)	> 70	
CCOC(=O)NC(=O)c1ccsc1NC(=O)c1ccc(S(=O)(=O)Nc2cccc(F)c2)cc1		1.14 µg/mL (≈ 2.32 µM)		
Cc1ccnc(NC(=O)c2ccsc2NC(=O)c2ccc(S(=O)(=O)N3CCCCC3)cc2)n1	32.8 µg/mL (≈ 67.5 µM)	0.24 µg/mL (≈ 0.494 µM)	137	half-life at 1 µM [4]: 7.9 min; remaining at 1 µM [7]: 41.2%; half-life at 1 µM [8]: 23.4 min; remaining at 1 µM [9]: 7.3%; IC50 [13]: 1700 nM
COC(=O)NC(=O)c1ccsc1NC(=O)c1ccc(S(=O)(=O)N(C)C)cc1	16.2 µg/mL (≈ 39.3 µM)	1.19 µg/mL (≈ 2.89 µM)	14	
CCOC(=O)NC(=O)c1ccsc1NC(=O)c1ccc(S(=O)(=O)Nc2ccc(OC(F)(F)F)cc2)cc1		26.3 µg/mL (≈ 47.2 µM)		
CCCOC(=O)NC(=O)c1ccsc1NC(=O)c1ccc(S(=O)(=O)N2CCOCC2)cc1		2.45 µg/mL (≈ 5.09 µM)		
CCOC(=O)NC(=O)c1ccsc1NC(=O)c1ccc(S(=O)(=O)Nc2ccc([N+](=O)[O-])cc2)cc1		3.61 µg/mL (≈ 6.96 µM)		
CCOC(=O)NC(=O)c1ccsc1NC(=O)c1ccc(S(=O)(=O)N2CCCCCC2)cc1	3.42 µg/mL (≈ 7.13 µM)	0.024 µg/mL (≈ 0.05 µM)	143	
COC(=O)NC(=O)c1ccsc1NC(=O)c1ccc(S(=O)(=O)N2CCCCCC2)cc1	9.13 µg/mL (≈ 19.6 µM)	0.22 µg/mL (≈ 0.473 µM)	42	
COC(=O)NC(=O)c1ccsc1NC(=O)c1ccc(S(=O)(=O)N2CCC(C)CC2)cc1	9.13 µg/mL (≈ 19.6 µM)	0.23 µg/mL (≈ 0.494 µM)	40	
COC(=O)NC(=O)c1ccsc1NC(=O)c1ccc(S(=O)(=O)N2CCC(OC)CC2)cc1	18 µg/mL (≈ 37.4 µM)	0.03 µg/mL (≈ 0.0623 µM)	601	IC50 [5]: 54.9 µg/mL (≈ 114 µM); IC50 [6]: 46.1 µg/mL (≈ 95.7 µM); MIC [10]: 0.44 µg/mL (≈ 0.914 µM); IC50 [13]: 8900 nM; MIC [11]: 0.25 µg/mL (≈ 0.519 µM)
CCCCNS(=O)(=O)c1ccc(C(=O)Nc2sccc2C(=O)NC(=O)OC)cc1	29.5 µg/mL (≈ 67.1 µM)	0.28 µg/mL (≈ 0.637 µM)	105	
CCOC(=O)NC(=O)c1ccsc1NC(=O)c1ccc(S(=O)(=O)Nc2nccs2)cc1		7.64 µg/mL (≈ 15.9 µM)		
CCOC(=O)NC(=O)c1ccsc1NC(=O)c1ccc(S(=O)(=O)N2CCC2)cc1	> 64 µg/mL	0.049 µg/mL (≈ 0.112 µM)	> 1310	MIC [10]: 0.062 µg/mL (≈ 0.142 µM); MIC [11]: 0.06 µg/mL (≈ 0.137 µM)
O=C(NC(=O)c1ccsc1NC(=O)c1ccc(S(=O)(=O)N2CCCCC2)cc1)OCC(F)(F)F		29.7 µg/mL (≈ 57.2 µM)		
C[C@H]1COc2c(N3CCN(C)CC3)c(F)cc3c(=O)c(C(=O)O)cn1c23.C[C@H]1COc2c(N3CCN(C)CC3)c(F)cc3c(=O)c(C(=O)O)cn1c23.O [LEVOFLOXACIN]		0.33 µg/mL		MIC [10]: 1.87 µg/mL; MIC [11]: 1.94 µg/mL
CO[C@H]1/C=C/O[C@@]2(C)Oc3c(C)c(O)c4c(O)c(c(/C=N/N5CCN(C)CC5)c(O)c4c3C2=O)NC(=O)/C(C)=C\C=C\[C@H](C)[C@H](O)[C@@H](C)[C@@H](O)[C@@H](C)[C@H](OC(C)=O)[C@@H]1C [RIFAMPIN]		0.015 µg/mL (≈ 0.0182 µM)		Activity (J774.A1): 1.03 deltalog10CFU; MIC [10]: 9.24 µg/mL (≈ 11.2 µM); MIC [11]: > 10 µg/mL
CN[C@@H]1[C@H](O[C@H]2[C@H](O[C@H]3[C@H](O)[C@@H](O)[C@H](N=C(N)N)[C@@H](O)[C@@H]3N=C(N)N)O[C@@H](C)[C@]2(O)C=O)O[C@@H](CO)[C@H](O)[C@H]1O [STREPTOMYCIN]		0.49 µg/mL (≈ 0.843 µM)		MIC [10]: > 2 µg/mL; MIC [11]: > 2 µg/mL

— ChEMBL document CHEMBL5154717, “Identification of thiophene-benzenesulfonamide derivatives for the treatment of multidrug-resistant tuberculosis” (Eur J Med Chem, 2022)
